# Laboratory results published in paper PMC3516921 (ChemMedChem, 2012).
# Like-named read-outs stand apart in the source and are kept apart here.
# Tests used:
# [1] = biological target: human cannabinoid CB2 receptors (Homo sapiens, UniProt P34972); test: [35S]GTPγS binding assay on hCB2-CHO cell membranes; format: biochemical; conditions: for Functional effect on [35S]GTPγS binding: hCB2-CHO cell membranes
# [2] = biological target: human cannabinoid type 2 receptor (Homo sapiens, UniProt P34972); test: CB2 receptor competitive binding assay with [3H]CP-55,940; conditions: for S.I. (selectivity index for CB2, Ki(CB1)/Ki(CB2)): Ki(CB1)/Ki(CB2) ratio
# [3] = biological target: human cannabinoid type 1 receptor (Homo sapiens, UniProt P21554); test: CB1 receptor competitive binding assay with [3H]CP-55,940
# [4] = Experimental logP determined by HPLC; format: physicochemical; conditions: RP-18 column; for chromatographic logP: reversed-phase HPLC; for logP Exp: HPLC, MeOH/H2O, extrapolated to zero organic solvent
# CB2 receptor = CB2 receptor (Homo sapiens, UniProt P34972); test: On-line screening on immobilized CB1/CB2-OT column; format: binding; conditions: 0.25 nM [3H]-Win-55,1212 marker, 10 nM compound
# human liver microsomes = test: CYP-dependent in vitro metabolism in human liver microsomes; format: in vitro ADME
# [5] = test system: formalin-induced nocifensive behaviour; test: Formalin test of acute peripheral and inflammatory pain; format: in vivo; conditions: mice; for Effect on 2nd phase of formalin-induced nocifensive behaviour: 3 mg/kg ip, 15 min before formalin; for Effect of AM630 pre-treatment on the antinociceptive effect of the compound: compound 3 mg/kg ip + AM630 1 mg/kg ip 5 min before
# Outline: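 Mice (n = 8–10 per group, randomly assigned) received test compound ip (1 or 3 mg/kg) or vehicle 15 min before formalin (1.25% in saline, 30 μl, dorsal hind paw). Where used, AM630 (1 mg/kg ip) was given 5 min before compound. A blinded observer timed lifting, favouring, licking, shaking and flinching in 5-min bins over 0–10 min (early phase) and 20–60 min (late phase). Analysis was one-way ANOVA with Tukey-Kramer.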
# Kinetic solubility = format: physicochemical; conditions: water with 5% DMSO, 18 h incubation
# [6] = read-out: CB2 Ki, mean ± SD, at least three experiments in duplicate
# [7] = read-out: CB1 Ki, mean ± SD, at least three experiments in duplicate
# [8] = mean ± SD, at least three experiments in duplicate
compound,measurement,setting,value
"CCCCCCC(C)(C)c1ccc([C@@H]2C[C@H](O)CC[C@H]2CCCO)c(O)c1 [CP55940, (−)-cis-3-[2-hydroxy-4-(1,1-dimethylheptyl)phenyl]-trans-4-(3-hydroxypropyl)cyclohexanol, reference compound]",Emax,[1],84.7%
"CCCCCn1cc(-c2cn(C34CC5CC(CC(C5)C3)C4)nn2)c(=O)c2cc(-c3ccc(OC(C)C)cc3)ccc21 [Compound 5, 1-(Adamantan-1-yl)-4-[6-(4-(2-propyloxy)phenyl]-1,4-dihydro-4-oxo-1-pentylquinolin-3-yl]-1H-1,2,3-triazole]",Ki,[2],1680 ± 24.5 nM
same,"S.I. (selectivity index for CB2, Ki(CB1)/Ki(CB2))",[2],> 6
same,Ki,[3],> 10000 nM
same,chromatographic logP,[4],7.78
"CCCCCn1cc(-c2nc(C34CC5CC(CC(C5)C3)C4)no2)c(=O)c2cc(-c3ccc(OC(C)C)cc3)ccc21 [Compound 7, 3-(Adamantan-1-yl)-5-[6-(4-(2-propyloxy)phenyl]-1,4-dihydro-4-oxo-1-pentylquinolin-3-yl]-1,2,4-oxadiadole]",Ki,[2]; [6],> 10000 nM
same,Displacement of marker ligand from OT column,CB2 receptor,very little displacement
same,Ki,[3]; [7],> 10000 nM
same,logP Exp,[4],7.71
"CCCCCn1cc(-c2cn(C34CC5CC(CC(C5)C3)C4)nn2)c(=O)c2cc(Br)ccc21 [Compound 8, 1-(Adamantan-1-yl)-4-(6-bromo-1,4-dihydro-4-oxo-1-pentylquinolin-3-yl)-1H-1,2,3-triazole]",Ki,[2],32.2 ± 1.2 nM
same,Ki,[3],> 10000 nM
same,chromatographic logP,[4],5.83
"CCCCCn1cc(-c2nnc(C34CC5CC(CC(C5)C3)C4)o2)c(=O)c2cc(Br)ccc21 [Compound 9, 2-(Adamantan-1-yl)-5-(6-bromo-1,4-dihydro-4-oxo-1-pentylquinolin-3-yl)-1,3,4-oxadiadole]","S.I. (selectivity index for CB2, Ki(CB1)/Ki(CB2))",[2],> 40
same,Ki,[2]; [6],250 ± 8.6 nM
same,Ki,[3]; [7],> 10000 nM
same,logP Exp,[4],5.15
"CCCCCn1cc(-c2nc(C34CC5CC(CC(C5)C3)C4)no2)c(=O)c2cc(Br)ccc21 [Compound 10, 3-(Adamantan-1-yl)-5-(6-bromo-1,4-dihydro-4-oxo-1-pentylquinolin-3-yl)-1,2,4-oxadiadole]","S.I. (selectivity index for CB2, Ki(CB1)/Ki(CB2))",[2],76
same,Ki,[2]; [6],2.7 ± 0.8 nM
same,Ki,[3]; [7],208 ± 5.5 nM
same,logP Exp,[4],5.77
"CCCCCn1cc(-c2cn(C34CC5CC(CC(C5)C3)C4)nn2)c(=O)c2cc(-c3ccco3)ccc21 [Compound 11, 1-(Adamantan-1-yl)-4-[6-(furan-2-yl)-1,4-dihydro-4-oxo-1-pentylquinolin-3-yl]-1H-1,2,3-triazole]",Emax,[1],-52%
same,Functional effect on [35S]GTPγS binding,[1],inverse agonist effects
same,Ki,[3],> 10000 nM
same,chromatographic logP,[4],5.18
same,Vmax (formation rate),"human liver microsomes; 0.5 mg microsomal protein, 60 min incubation",0.16±0.01 nmol x min^−1 × mg^1 protein
same,CYP isoforms involved in metabolism (inhibition study),human liver microsomes; human liver microsomes,"CYP3A4 is the major isoform involved, while CYP1A and CYP2A are only partially implicated"
same,Metabolite identified,"human liver microsomes; human liver microsomes, HPLC-MS",side chain hydroxylated derivative 32 as its only metabolite
same,Effect on 2nd phase of formalin-induced nocifensive behaviour,[5],significant reduction
same,Effect of AM630 pre-treatment on the antinociceptive effect of the compound,[5],completely abolished
"CCCCCn1cc(-c2nnc(C34CC5CC(CC(C5)C3)C4)o2)c(=O)c2cc(-c3ccco3)ccc21 [Compound 12, 2-(Adamantan-1-yl)-5-[6-(furan-2-yl)-1,4-dihydro-4-oxo-1-pentylquinolin-3-yl]-1H-1,3,4-oxadiadole]","S.I. (selectivity index for CB2, Ki(CB1)/Ki(CB2))",[2],> 1543
same,Ki,[2]; [6],6.5 ± 2.2 nM
same,Solubility,Kinetic solubility,128 µg/mL
same,EC50,"[1]; [35S]GTPγS binding, 95% confidence limits in brackets",57.6 nM
same,Functional effect on [35S]GTPγS binding,[1],inverse agonist effects
same,Emax,"[1]; percentage change in [35S]GTPγS binding, 95% confidence limits in brackets",−46.6% (−52.5 and −40.6%)
same,Ki,[3]; [7],> 10000 nM
same,logP Exp,[4],5.26
same,Effect on 2nd phase of formalin-induced nocifensive behaviour,[5],significant reduction
same,Effect of AM630 pre-treatment on the antinociceptive effect of the compound,[5],did not induce any change
"CCCCCn1cc(-c2nc(C34CC5CC(CC(C5)C3)C4)no2)c(=O)c2cc(-c3ccco3)ccc21 [Compound 13, 3-(Adamantan-1-yl)-5-[6-(furan-2-yl)-1,4-dihydro-4-oxo-1-pentylquinolin-3-yl]-1H-1,2,4-oxadiadole]","S.I. (selectivity index for CB2, Ki(CB1)/Ki(CB2))",[2],82
same,Ki,[2]; [6],0.4 ± 0.1 nM
same,Solubility,Kinetic solubility,7 µg/mL
same,Ki,[3]; [7],33 ± 0.6 nM
same,logP Exp,[4],6.38
"CCCCCn1c(=O)c(-c2cn(C34CC5CC(CC(C5)C3)C4)nn2)cc2ccccc21 [Compound 15, 1-(Adamantan-1-yl)-4-(1-pentylquinolin-2(1H)-one)-1H-1,2,3-triazole]","S.I. (selectivity index for CB2, Ki(CB1)/Ki(CB2))",[2],29
same,Ki,[2]; [6],11.1 ± 3.6 nM
same,Ki,[3]; [7],321.9 ± 2.1 nM
"CCCCCOc1nc2ccccc2cc1-c1cn(C23CC4CC(CC(C4)C2)C3)nn1 [Compound 16, 1-(Adamantan-1-yl)-4-[2-(pentyloxy)quinoline]-1H-1,2,3-triazole]","S.I. (selectivity index for CB2, Ki(CB1)/Ki(CB2))",[2],271
same,Ki,[2]; [6],12.6 ± 4.3 nM
same,Ki,[3]; read-out: CB1 Ki,3415 ± 9.8 nM
"O=c1c(-c2cn(C34CC5CC(CC(C5)C3)C4)nn2)c[nH]c2ccc(-c3ccco3)cc12 [Compound 29, 3-(1-Adamantyl-1H-1,2,3-triazol-4-yl)-6-(furan-2-yl)quinolin-4(1H)-one]",CB2 Ki,[2]; [8],no affinity
same,Ki,[2]; [6],> 10000 nM
same,CB1 Ki,[3]; [8],no affinity
same,Ki,[3]; [7],> 10000 nM
"CC(O)CCCn1cc(-c2cn(C34CC5CC(CC(C5)C3)C4)nn2)c(=O)c2cc(-c3ccco3)ccc21 (stereo not shown) [Compound 32, 3-(1-Adamantyl-1H-1,2,3-triazol-4-yl)-6-(furan-2-yl)-1-(4-hydroxypentyl)quinolin-4(1H)-one]","S.I. (selectivity index for CB2, Ki(CB1)/Ki(CB2))",[2],> 52
same,Loss of potency versus parent compound 11,[2]; racemic form,150 fold
same,Ki,[2]; [6],190 ± 10 nM
same,Ki,[3]; [7],> 10000 nM
